Experimental findings from ChEMBL document CHEMBL1157858, “Synthesis and antituberculosis activity of some N-pyridyl-N'-thiazolylhydrazine derivatives” (Eur J Med Chem, 2010) are described below.

The subject of data set [1] is Mycobacterium tuberculosis. The experiment in a line: Antitubercular activity against Mycobacterium tuberculosis H37Rv by Alamar blue assay. Format: functional, organism-based. Put shortly: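 M. tuberculosis H37Rv (ATCC 27294) grown in BACTEC 12B medium and tested by Microplate Alamar Blue Assay. Ten 2-fold dilutions, typically from 100 to 0.19. IC90 is the concentration giving a 90% drop in fluorescence relative to controls.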
(The colour change of resazurin is a common sign of viable cells or microbes.)

A short description of data set [2]: Cytotoxicity against african green monkey Vero cells after 72 hrs by cell titer-glo assay. Format: cell-based. Conditions: chlorocebus sabaeus. Put shortly:
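Vero cells, run alongside the TB dose-response assay; compound exposure 72 h, then viability read by ATP-based luminescence (CellTiter-Glo). CC50 taken from the dose–response curve by curve fitting.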
For orientation: ATP-based viability assays read luminescence as a measure of living cells.

A short description of data set [3]: Selectivity index, ratio of CC50 for african green monkey Vero cells to IC90 for Mycobacterium tuberculosis H37Rv. In kind it is toxicity, cell-based. Conditions: read-out: Selectivity Index. In outline: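 Vero cells run in parallel with the TB dose-response assay. Viability is read after 72 h exposure by CellTiter-Glo luminescence, which quantifies cellular ATP. CC50 is fitted from the dose-response curve. IC90 for H37Rv comes from the MABA fluorescence readout, as a 90% reduction relative to controls.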

In brackets after ≈: the same amount, converted by molar mass.

As usually defined, the IC50 is the concentration that gives 50% inhibition. In general, IC90 refers to the concentration needed for an effect of 90%. In data set [1], `COc1ccc(O)c(-c2csc(N/N=C(\C)c3ccncc3)n2)c1` displayed an IC50 above 100 µg/mL and an IC90 above 100 µg/mL.

Take `C/C(=N\Nc1nc(-c2cccs2)cs1)c1cccnc1`: in data set [1], the half-maximal inhibitory concentration (IC50) was found to be 92.2 µg/mL (≈ 307 µM) and the 90% effect concentration (IC90) was above 100 µg/mL.

Broadly, the CC50 is the concentration at which the toxic effect on the cells reaches its halfway point. In data set [2], `COc1ccc(O)c(-c2csc(N/N=C(\C)c3ccccn3)n2)c1` came in with a CC50 at 72 h above 40 µg/mL. Further, the selectivity ratio in data set [3] was above 5.89. Further, in data set [1], the half-inhibitory concentration (IC50) was 6.22 µg/mL (≈ 18.3 µM) and it took 6.78 µg/mL (≈ 19.9 µM) to reach the 90% level (IC90).

In data set [1], `C/C(=N\Nc1nc(-c2cccs2)cs1)c1ccncc1` showed a 50% inhibitory concentration (IC50) above 100 µg/mL and an IC90 above 100 µg/mL.

As for `C/C(=N\Nc1nc(-c2cccs2)cs1)c1ccccn1`, in data set [1], the half-maximal inhibitory concentration (IC50) was 48.4 µg/mL (≈ 161 µM) and the 90% effect level (IC90) was put at 55.2 µg/mL (≈ 184 µM).

As to `COc1ccc(O)c(-c2csc(N/N=C(\C)c3cccnc3)n2)c1`, in data set [1], the IC50 is above 100 µg/mL and the IC90 was above 100 µg/mL.
